Test results reported in PubChem BioAssay AID434971 (Sanford-Burnham Center for Chemical Genomics, 2010).
In all, about 11,000 compounds went through this assay and about 510 (4.6%) were called active.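 The calls were made as follows: active = inhibition of at least 40% at 10 µM in either of the two replicates; inactive = the rest.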 The sample as a whole holds a higher share of actives than the screen did.

What follows are compounds tested on intestinal alkaline phosphatase [Mus musculus] (assay: mouse intestinal phosphatase enzyme inhibition – biochemical, luminescence, single concentration, confirmation (AID 434971;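 also: plate controls were DMSO wells with enzyme for no effect and buffer wells lacking enzyme for full effect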)). Conditions: purified mouse IAP, CDP-Star luminescence, 30 min; at 10 µM; stronger effect = higher value.
Procedure, shortened: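 assay system = mouse IAP enzyme | measured by = luminescence from CDP-Star dephosphorylation | reagent = CDP-Star as the luminogenic phosphatase substrate | incubation = 30 min enzyme-substrate-compound incubation at room temperature | dosing = compound in DMSO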

SMILES	inhibition
Clc1ccccc1CSc1nnc(-c2ccco2)c(-c2ccco2)n1	71.8% (active)
Cc1ccc(Cc2cnc(N)s2)o1	58.5% (active)
COc1ccc(NC(=O)NC2CC3CCCC(C2)N3Cc2ccccc2)cc1 (stereo not given)	-171% (inactive)
Cc1cc(C)cc(NC(=O)NC2CCCCCCC2)c1	-237% (inactive)
COc1ccc(OC)c(Nc2nc(-c3ccc(O)c(O)c3)cs2)c1	74.3% (active)
O=c1[nH]c(=S)[nH]c2[nH]c(=S)[nH]c12	81.9% (active)
CCc1ccc(NC(=O)NC(C)c2ccc3c(c2)OCO3)cc1 (stereo not given)	-166% (inactive)
COc1ccccc1-n1c(-c2cc(-c3ccco3)[nH]n2)n[nH]c1=S	68.7% (active)
O=c1ccc2c(-c3ccccc3S(=O)(=O)O)c3ccc(O)c(O)c3oc-2c1O	79.7% (active)
COC(=O)c1ccc(NC(=O)Nc2ccc(C)cc2)cc1	-115% (inactive)
COc1ccc(CN2CCC(n3nccc3NC(=O)CCCc3ccccc3)CC2)cc1C	-140% (inactive)
O=C(CCCN1C(=O)/C(=C/c2ccco2)SC1=S)Nc1ccccc1	49.1% (active)
COc1cccc(/C=N\NC(=O)C2=NNC(=O)C2C)c1O (stereo not given)	60.2% (active)
COc1cc(/C=N\Nc2nc(-c3cccs3)c(NC(C)=O)s2)ccc1O	47% (active)
CC(C)S(=O)(=O)c1csc(NC(=O)Nc2ccc(Cl)cc2)c1Cl	-116% (inactive)
CCn1cc(CN2CCC(C(=O)Nc3cccc(-c4cccc(Cl)c4)c3)CC2)cn1	-329% (inactive)
O=C(Nc1cccc(-c2cccc(Cl)c2)c1)C1CCN(C2CCC2)CC1	-294% (inactive)
O=C(Nc1cccc(F)c1)NC1CCCCCCC1	-142% (inactive)

SMILES	inhibition
Nc1ccc2nc3c(=O)[nH]c(=S)[nH]c3nc2c1	78.3% (active)
Oc1ccc(CNc2ccccc2O)cc1	41.2% (active)
Cc1cc(NC(=O)Nc2ccc(Cl)cc2)n(-c2ccccc2)n1	-107% (inactive)
CCn1cc(CN2CCC(C(=O)Nc3cccc(-c4cccc(Cl)c4)c3)CC2)c(C)n1	-396% (inactive)
Cc1ccc(C)c(CN2CCC(CNC(=O)Nc3ccc(C)c(F)c3)CC2)c1	-116% (inactive)
CCN(c1ccccc1)S(=O)(=O)c1ccc2[nH]c(=O)[nH]c2c1	73.4% (active)
O=C(Nc1nc(-c2ccco2)c(-c2ccco2)s1)c1ccco1	74.3% (active)
NS(=O)(=O)c1ccc(-c2ccc(/C=C3\SC(=O)NC3=O)o2)cc1	68.1% (active)
O=C(CCCN1C(=O)/C(=C\c2ccco2)SC1=S)Nc1cccc2ccccc12	49.1% (active)
OCCCN1c2ccccc2Nc2nnc(-c3ccccc3)cc21	-208% (inactive)
Oc1cc(O)c2c(c1)OC(c1ccc(O)c(O)c1)C(O)C2 (stereo not given)	84.5% (active)
c1ccc(-c2cc3c(NCC4COc5ccccc5O4)ncnc3s2)cc1 (stereo not given)	-97.1% (inactive)
Cc1cccc(CN2CCC(CNC(=O)Nc3ccc(F)c(Cl)c3)CC2)c1	-115% (inactive)
COc1cc(C(=O)Nn2c(O)c(C3=c4ccccc4=NC3=O)sc2=S)ccc1O	93.1% (active)
O=[N+]([O-])c1cc(Cl)cc(/C=N/NC(=S)Nc2cc(S(=O)(=O)N3CCOCC3)ccc2Cl)c1O	40.3% (active)
C#CCOCCOCCOCCNc1nc(N2CCN(C(=O)CCCCCCCCCCNC(=O)Cn3cc(CCCCCN)nn3)CC2)nc(N2CCN(C(=O)CCCCCCCCCCNC(=O)[C@H](CO)n3cc(CCCSC)nn3)CC2)n1	-153% (inactive)
c1ccc(CSc2nnc(-c3ccco3)c(-c3ccco3)n2)cc1	69% (active)
